High-throughput results as filed in PubChem BioAssay.
Rows were chosen to be rich in hits. Some 2.8% of all compounds tested hit in one or more screens of this group.
EP2 mod = modulates human prostaglandin E2 receptor EP2 signaling; 0.83% of 260,000 active; EP2-expressing cells, cAMP HTRF FRET, PGE2 co-stimulation; induction, % at 25 µM; P43116;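 active means compounds whose cAMP rise, as percent of the full-agonist control response, exceeds 60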;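 further: rat C6 glioma line stably carrying human EP2 under a CMV promoter; the protocol text gives 20 µM as final concentration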
Target sequence (P43116 whole entry, looked up): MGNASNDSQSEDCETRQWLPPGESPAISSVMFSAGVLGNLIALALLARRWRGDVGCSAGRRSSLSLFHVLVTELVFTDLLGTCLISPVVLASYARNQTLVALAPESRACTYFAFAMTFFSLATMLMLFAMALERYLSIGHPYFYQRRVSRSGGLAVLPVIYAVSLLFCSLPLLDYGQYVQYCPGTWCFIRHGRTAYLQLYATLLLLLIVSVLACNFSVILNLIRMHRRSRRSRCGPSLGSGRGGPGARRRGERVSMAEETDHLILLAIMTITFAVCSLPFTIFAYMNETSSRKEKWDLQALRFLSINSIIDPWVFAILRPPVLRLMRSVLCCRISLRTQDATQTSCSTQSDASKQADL
NPY-Y1 antag = NPY-Y1 (human) receptor antagonism. HEK293-CNG Y1 cells, membrane potential fluorescence; NPY at EC95, then isoproterenol. inhibition, % at 3.6 µM. 1% of 200,000 active;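 active means inhibition above the campaign mean inhibition of all tested compounds plus 3 SD, cut at about 20% in these data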
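Material: HEK293 cells co-expressing NPY Y1 receptor and cyclic-nucleotide gated channel. Timing: compound incubation 1 h at room temperature, readout 45 min post-stimulation. Signal: fluorescence, membrane potential probe.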
NPY-Y2 antag = antagonists of human neuropeptide Y receptor Y2; NPY-Y2 expressing cells, antagonist mode; 0.99% of 140,000 active; P49146; inhibition, % at 2.7 µM; AID 793; in the data active means inhibition above about 17%
NPY1 pot ag = potentiators or agonists of human neuropeptide Y receptor Y1 | NPY-Y1 expressing cells, potentiator/agonist activation | activation, % at 3.6 µM | 0.37% of 220,000 active; in the data active means activation above about 33%, passing the limit was not always enough;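 further: cells stimulated with NPY at EC10 then isoproterenol at EC100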
NPY2 pot ag = potentiates or activates human NPY-Y2 receptor; P49146; cells expressing NPY-Y2, potentiator/agonist read-out; activation, % at 3.6 µM; 0.45% of 220,000 active; AID 1359; in the data active means activation above about 27%;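 further: cells stimulated with NPY near EC25 plus isoproterenol at EC100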
PGE2 EP2 inh = blocks the human prostaglandin E2 receptor EP2 | P43116 | C6 glioma cells expressing human EP2, cAMP TR-FRET; cells stimulated with saturating PGE2 | inhibition, % at 25 µM | 0.52% of 260,000 active | AID 1422;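 active means percent inhibition above 40 after rounding to a whole number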;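 further: rat C6 glioma host cells with rolipram phosphodiesterase inhibitor present; the protocol text gives 20 µM as final concentration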
NPY-Y1 confirm = human NPY-Y1 potentiation or agonism, confirmation | shares compounds with NPY1 pot ag | cell-based NPY-Y1 potentiator/agonist assay | activation, % at 3.6 µM | 20% of 280 active; in the data active means activation above about 45%;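 further: cells challenged with NPY at its EC10 plus isoproterenol stimulus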
NPY-Y2 counter = NPY-Y2 potentiation or agonism as NPY-Y1 counter-screen; HEK293-CNG cells, membrane-potential fluorescence (FLIPR), 1536-well; activation, % at 3.6 µM; shares compounds with NPY1 pot ag; 20% of 280 active; in the data active means activation above about 33%
NPY-Y1 ag = activates human NPY-Y1, counter-screen for NPY-Y1 potentiators | shares compounds with NPY1 pot ag | HEK293 Y1-CNGC, membrane potential fluorescence, agonist mode | activation, % at 3.6 µM | 50% of 280 active | AID 1697;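 active means percent activation above the mean of DMSO-only control wells plus 3 SD of those wells, cut at about 18% in these data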;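 further: cells challenged with isoproterenol plus Ro 20-1724 with no NPY in test wells; Y1 agonism lowers isoproterenol-driven cAMP and reduces probe fluorescence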
NPY-Y2 agonist = counter-screen for NPY-Y1 potentiators or agonists: agonists of NPY-Y2 | shares compounds with NPY1 pot ag | HEK293 Y2-CNGC, membrane potential fluorescence, agonist mode | activation, % at 3.6 µM | 67% of 280 active | AID 1698;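 active means activation above the solvent-only control wells' mean plus 3 SD, cut at about 11% in these data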;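 further: agonism lowers cAMP so well fluorescence drops in active wells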
CNGC inh 2 = blocks cyclic nucleotide gated channel in NPY-Y1 counter-screen; HEK293-CNG parental, isoproterenol cAMP, membrane potential fluorescence; shares compounds with NPY1 pot ag; 42% of 280 active; AID 1704; inhibition, % at 3.6 µM;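 active means inhibition above the mean of stimulated solvent-only control wells plus 3 SD, cut at about 22% in these data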
Of the large screens only hits and unclear results are named; the others gave an inactive call (follow-up assays come after a bar, where shown).

Cc1[nH]c2ccccc2c1N=Nc1ccc(F)cc1	NPY1 pot ag 39 (no result: NPY-Y2 antag) | NPY-Y1 confirm inactive | NPY-Y2 counter inactive | NPY-Y1 ag 33 | NPY-Y2 agonist 30 | CNGC inh 2 26
CC(C)(C)NC(=O)C(c1ccc(O)cc1)N(C(=O)Cn1nnc(-c2ccc(F)cc2)n1)c1ccccc1F (stereo not drawn)	NPY1 pot ag 52 (no result: NPY-Y2 antag) | NPY-Y1 confirm inactive | NPY-Y2 counter inactive | NPY-Y1 ag 19 | NPY-Y2 agonist 16 | CNGC inh 2 inactive
O=C(c1ccc(F)c(F)c1)N1CCC(c2nc3ccccc3s2)CC1	none (no result: NPY-Y1 antag, NPY-Y2 antag, NPY1 pot ag, NPY2 pot ag)
Oc1ccccc1-c1nc2c3ccccc3c3ccccc3c2[nH]1	NPY1 pot ag 50 (no result: NPY-Y1 antag, NPY-Y2 antag) | NPY-Y1 confirm inactive | NPY-Y2 counter inactive | NPY-Y1 ag 37 | NPY-Y2 agonist 34 | CNGC inh 2 39
CCOC(=O)N1CCN(C(=O)/C(=C/c2cccs2)NC(=O)c2cccs2)CC1	NPY1 pot ag 43 (no result: NPY-Y2 antag) | NPY-Y1 confirm inactive | NPY-Y2 counter inactive | NPY-Y1 ag inactive | NPY-Y2 agonist inactive | CNGC inh 2 inactive
c1ccc(-c2csc3ncnc(NCCCN4CCOCC4)c23)cc1	none
O=c1c2ccccc2nc(SCc2ccccc2)n1Cc1ccco1	none
CCOC(=O)C1(CCCc2ccccc2)CCN(C(=O)COC)CC1	none (no result: NPY-Y1 antag, NPY-Y2 antag)
COc1ccccc1-n1c(C)ccc1C	none (no result: NPY-Y1 antag, NPY-Y2 antag, NPY1 pot ag, NPY2 pot ag)
CC1(c2ccccc2)CC(c2ccccc2)=Nc2nonc2N1 (stereo not drawn)	none
CCOC(=O)C1=C(CC)Nc2ccccc2N/C1=N\S(=O)(=O)c1cc(Br)ccc1Br	NPY1 pot ag 33 (no result: NPY-Y2 antag) | NPY-Y1 confirm inactive | NPY-Y2 counter inactive | NPY-Y1 ag inactive | NPY-Y2 agonist inactive | CNGC inh 2 inactive
O=C(N/N=C/c1c[nH]c2ccc(Br)cc12)C1CC1	NPY1 pot ag 58 (no result: NPY-Y1 antag, NPY-Y2 antag) | NPY-Y1 confirm inactive | NPY-Y2 counter 34 | NPY-Y1 ag 50 | NPY-Y2 agonist 43 | CNGC inh 2 47
CC1=NN(c2ccccc2)C(=O)/C1=C\C=C\c1ccccc1	none (no result: NPY-Y1 antag, NPY-Y2 antag)
N#Cc1c(SCC(=O)c2ccccc2)nc2c(c1-c1ccncc1)CCCC2	none (no result: NPY-Y1 antag, NPY-Y2 antag, NPY1 pot ag, NPY2 pot ag)
CC(=O)c1c(C)nc(-c2ccc(Cl)cc2)nc1N	NPY1 pot ag 88 (no result: NPY-Y2 antag) | NPY-Y1 confirm inactive | NPY-Y2 counter inactive | NPY-Y1 ag inactive | NPY-Y2 agonist inactive | CNGC inh 2 inactive
CC(C)N(C(=O)c1sc2cc([N+](=O)[O-])ccc2c1Cl)C(C)C	NPY1 pot ag 85 | NPY-Y1 confirm inactive | NPY-Y2 counter inactive | NPY-Y1 ag inactive | NPY-Y2 agonist 18 | CNGC inh 2 inactive
CC(=O)Nc1cc2nn(-c3ccccc3)nc2cc1Cl	none
C[C@]12CCC(=O)C=C1CC[C@@H]1[C@@H]2[C@@H](O)C[C@@]2(C)[C@H]1CC[C@]2(O)C(=O)COC(=O)CCC(=O)O	none
O=C(Nc1ccc(N2CCCCC2)c(Cl)c1)c1ccc(N2CCOCC2)c([N+](=O)[O-])c1	NPY1 pot ag 42 | NPY-Y1 confirm 48 | NPY-Y2 counter 37 | NPY-Y1 ag 34 | NPY-Y2 agonist 40 | CNGC inh 2 25
COc1ccccc1-n1c(C)nnc1SCC(N)=O	NPY1 pot ag 43 | NPY-Y1 confirm inactive | NPY-Y2 counter inactive | NPY-Y1 ag inactive | NPY-Y2 agonist inactive | CNGC inh 2 inactive
